{"source": "ChEMBL document CHEMBL2010769", "about": "“Synthesis and antiviral activity of 6-deoxycyclopropavir, a new prodrug of cyclopropavir” (Bioorg Med Chem, 2012)", "key": {"Human betaherpesvirus 5 [1]": {"system": "Human betaherpesvirus 5", "assay": "Antiviral activity against HCMV Toledo infected in human thymus/liver tissue xenografted in SCID mouse assessed as decrease in viral infection at 12.5 mg/kg, po qd for 28 days measured on day 35 by RT-PCR analysis (reference value: 67%)", "format": "functional, strain Toledo", "set-up": "scale not given: the % may be the effect or the level left"}, "Murid betaherpesvirus 1 [2]": {"system": "Murid betaherpesvirus 1", "assay": "Antiviral activity against MCMV infected in BALB/c mouse assessed as decrease in virus-induced mortality at 50 mg/kg, po qd for 5 days administered 24 hrs after viral infection (reference value: 67%)", "format": "functional", "set-up": "scale not given: the % may be the effect or the level left", "in_short": "(§1)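 Female BALB/c mice (3 weeks, 15/group) were inoculated ip with MCMV Smith at about LD90. Oral dosing of 0.2 mL in 0.4% CMC ran once daily for 5 days, starting 24 or 48 h post-inoculation. Mice were observed daily for 21 days. Mortality was compared with CMC placebo by Fisher's exact test.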"}, "Murid betaherpesvirus 1 [3]": {"system": "Murid betaherpesvirus 1", "assay": "Antiviral activity against MCMV infected in BALB/c mouse assessed as decrease in virus-induced mean day of death at 16.7 mg/kg, po qd for 5 days administered 48 hrs after viral infection (reference value: 5.1 +/- 0.9 days)", "format": "functional"}, "Human betaherpesvirus 5 [4]": {"system": "Human betaherpesvirus 5", "assay": "Antiviral activity against HCMV Toledo infected in human thymus/liver tissue xenografted in SCID mouse assessed as decrease in viral infection at 6.25 mg/kg, po qd for 28 days by RT-PCR analysis (reference value: 92%)", "format": "functional, strain Toledo", "set-up": "scale not given: the % may be the effect or the level left"}, "Human betaherpesvirus 5 [5]": {"system": "Human betaherpesvirus 5", "assay": "Antiviral activity against HCMV Toledo infected in human thymus/liver tissue xenografted in SCID mouse assessed as mean log10 genome equivalents/animal at 6.25 mg/kg, po qd for 28 days by RT-PCR analysis (reference value: 3.73 +/- 0.784)", "format": "functional, strain Toledo"}, "Human betaherpesvirus 5 [6]": {"system": "Human betaherpesvirus 5", "assay": "Antiviral activity against HCMV Toledo infected in human thymus/liver tissue xenografted in SCID mouse assessed as decrease in viral infection at 6.25 mg/kg, po qd for 28 days measured on day 35 by RT-PCR analysis (reference value: 67%)", "format": "functional, strain Toledo", "set-up": "scale not given: the % may be the effect or the level left"}, "Murid betaherpesvirus 1 [7]": {"system": "Murid betaherpesvirus 1", "assay": "Antiviral activity against MCMV infected in BALB/c mouse assessed as decrease in virus-induced mean day of death at 50 mg/kg, po qd for 5 days administered 48 hrs after viral infection (reference value: 5.1 +/- 0.9 days)", "format": "functional"}, "Human betaherpesvirus 5 [8]": {"system": "Human betaherpesvirus 5", "assay": "Antiviral activity against HCMV Toledo infected in human thymus/liver tissue xenografted in SCID mouse assessed as mean log10 genome equivalents/animal at 12.5 mg/kg, po qd for 28 days measured on day 35 by RT-PCR analysis (reference value: 3.28 +/- 1.422)", "format": "functional, strain Toledo"}, "Mus musculus [9]": {"system": "Mus musculus", "assay": "Toxicity in BALB/c mouse assessed as body weight loss at 5.6 mg/kg, po qd for 5 days relative to control", "format": "organism-based", "set-up": "dose 5.6 mg/kg, route oral", "settings": "in vivo, 120 h", "in_short": "(§2)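 Uninfected female BALB/c mice, 3 weeks old, in groups of 5. Compound suspended in 0.4% carboxymethylcellulose and given orally in 0.2 mL once daily for 5 days at 50, 16.7 or 5.6 mg/kg. Mean group body weight tracked over days 1–5 plus day 6 recovery. Clinical signs (ruffled coat, behaviour) were observed. Comparison was with vehicle-treated or untreated mice.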"}, "Human betaherpesvirus 5 [10]": {"system": "Human betaherpesvirus 5", "assay": "Antiviral activity against HCMV AD169 infected in HFF assessed as reduction in virus induced cytopathic effect", "format": "functional, organism-based", "settings": "Human betaherpesvirus 5, AD169", "in_short": "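HCMV work used human foreskin fibroblasts as primary cultures, propagated in MEM with 10% FBS and L-glutamine, with or without antibiotics.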"}, "Human betaherpesvirus 5 [11]": {"system": "Human betaherpesvirus 5", "assay": "Antiviral activity against HCMV Toledo infected in human thymus/liver tissue xenografted in SCID mouse assessed as mean log10 genome equivalents/animal at 6.25 mg/kg, po qd for 28 days measured on day 35 by RT-PCR analysis (reference value: 3.28 +/- 1.422)", "format": "functional, strain Toledo"}, "Mus musculus [12]": {"system": "Mus musculus", "assay": "Toxicity in BALB/c mouse assessed as changes in behavior at 5.6 mg/kg, po qd for 5 days relative to control", "format": "organism-based", "set-up": "dose 5.6 mg/kg, route oral", "settings": "in vivo, 120 h", "in_short": "as §2"}, "Vaccinia virus": {"system": "Vaccinia virus", "assay": "Antiviral activity against Vaccinia virus infected in HFF assessed as reduction in virus induced cytopathic effect at 100 uM", "format": "functional, organism-based", "settings": "Orthopoxvirus vaccinia"}, "Murid betaherpesvirus 1 [13]": {"system": "Murid betaherpesvirus 1", "assay": "Antiviral activity against MCMV infected in BALB/c mouse assessed as decrease in virus-induced mortality at 5.6 mg/kg, po qd for 5 days administered 24 hrs after viral infection (reference value: 67%)", "format": "functional", "set-up": "scale not given: the % may be the effect or the level left", "in_short": "as §1"}, "Murid betaherpesvirus 1 [14]": {"system": "Murid betaherpesvirus 1", "assay": "Antiviral activity against MCMV infected in BALB/c mouse assessed as decrease in virus-induced mean day of death at 5.6 mg/kg, po qd for 5 days administered 24 hrs after viral infection (reference value: 4.9 +/- 0.7 days)", "format": "functional"}}, "note": "Activity calls are given as the source filed them. The calls are words filed in the database; no cut-off is given here."}
{"smiles": "Nc1ncc2ncn(/C=C3/CC3(CO)CO)c2n1", "values": [{"measurement": "Activity", "setting": "Human betaherpesvirus 5 [1]", "value": 83, "unit": "%"}, {"measurement": "Activity", "setting": "Murid betaherpesvirus 1 [2]", "value": 47, "unit": "%"}, {"measurement": "Activity", "setting": "Murid betaherpesvirus 1 [3]", "value": 7, "unit": "days"}, {"measurement": "Activity", "setting": "Human betaherpesvirus 5 [4]", "value": 58, "unit": "%"}, {"measurement": "Activity", "setting": "Human betaherpesvirus 5 [5]", "value": 2.81}, {"measurement": "Activity", "setting": "Human betaherpesvirus 5 [6]", "value": 100, "unit": "%"}, {"measurement": "Activity", "setting": "Murid betaherpesvirus 1 [7]", "value": 11.9, "unit": "days"}, {"measurement": "Activity", "setting": "Human betaherpesvirus 5 [8]", "value": 2.69}, {"measurement": "Activity", "setting": "Mus musculus [9]", "value": "Non-toxic"}, {"measurement": "EC50", "setting": "Human betaherpesvirus 5 [10]", "value": "> 300", "unit": "µM"}, {"measurement": "Activity", "setting": "Human betaherpesvirus 5 [11]", "value": 3.32}, {"measurement": "Activity", "setting": "Mus musculus [12]", "value": "Non-toxic"}, {"measurement": "Activity", "setting": "Vaccinia virus", "value": "inactive"}, {"measurement": "Activity", "setting": "Murid betaherpesvirus 1 [13]", "value": 7, "unit": "%"}, {"measurement": "Activity", "setting": "Murid betaherpesvirus 1 [14]", "value": 6, "unit": "days"}]}
